Values joined by “and” are separate entries in the source; they are usually repeats but may differ in a detail not shown here. Identical values can stand only once. Like-named read-outs stand apart in the source and are kept apart here. Values belong to the compound of their own block, whether it stands above or below them.
Assays:
[1] = molecular target: adenine nucleotide translocase (ANT); assay: Carboxyatractyloside titration of OxPhos with Easson-Stedman analysis; assay type: biochemical; conditions: read-out: CAT-ANT Kd; human skeletal muscle mitochondria; Easson-Stedman equation; low [ADP] 6.25 and/or 12.5 μM; n=27
Method in brief: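 Human skeletal muscle mitochondria, oxidising glutamate + succinate, were mixed with reaction mix containing 20 μM AP5A, one ADP level (6.25, 12.5 or 25 μM) and one of eight CAT levels (0–5.0 nM). After 5 min for binding, substrate was added to start the reaction. ATP output was followed by luciferase light at 25°C, at least in duplicate. The Easson-Steadman equation gave Kd and ANT concentration.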

Adenylate Kinase = Adenylate Kinase (Mus musculus, UniProt Q9WTP6); assay type: biochemical
Creatine Kinase = assay type: biochemical, mouse; conditions: 10 mM phosphocreatine, 20 μM AP5A, mean
Method in brief: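 Creatine kinase pathway in isolated mouse tissue mitochondria. Started by adding 10 mM phosphocreatine, with 20 μM AP5A to block AK. Run at 25°C in pH 7.0 medium with 100 mM KCl, 50 mM MOPS, 5 mM MgCl2, 10 mM phosphate, D-luciferin and luciferase. ADP at eight concentrations from 0 to 125 μM. Luminescence read each minute over 7–10 min against ATP standard curves; at least duplicate.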

[2] = tested on: Oxidative Phosphorylation; assay: Polarography; assay type: biochemical; conditions: mouse skeletal muscle mitochondria, five preparations, creatine kinase clamp, 5 mM ATP, 37°C
Method in brief: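 Mouse skeletal muscle mitochondria from five preparations, resuspended in mannitol-sucrose buffer, oxidised 10 mM glutamate + 10 mM succinate at 37°C. O2 consumption was recorded continuously. Steady-state ADP was clamped over a range by varying the phosphocreatine/creatine ratio, with 5 mM ATP and saturating creatine kinase. K0.5 was expressed as total ADP and as ADP3−.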

[3] = tested on: Oxidative Phosphorylation; assay type: biochemical; conditions: human skeletal muscle mitochondria, glutamate + succinate, 20 μM AP5A, mean
Method in brief: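 Isolated human skeletal muscle mitochondria, diluted in mannitol–sucrose buffer. Firefly luciferase ATP-accumulation assay at 25°C in KCl/MOPS medium at pH 7.0 with 5 mM MgCl2, 10 mM phosphate, glucose, EGTA, DTT and 0.2 g% BSA, plus 20 μM AP5A. ADP at eight levels from 0 to 125 μM (ΣADP). Started with 10 mM glutamate + 10 mM succinate. RLU read per minute over 7–10 min; at least duplicate.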

[4] = tested on: Oxidative Phosphorylation; assay type: biochemical, mouse
Method in brief: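 Mouse liver, kidney, heart and skeletal muscle mitochondria were isolated and diluted in mannitol–sucrose buffer. Run at 25°C in KCl/MOPS medium at pH 7.0 with 5 mM MgCl2, 10 mM phosphate, 20 μM AP5A, luciferin and luciferase. Eight ADP levels from 0 to 125 μM; start with 10 mM glutamate + 10 mM succinate. Luminescence read each minute for 7–10 min against ATP standards; at least duplicate. ADP3− computed from ΣADP.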

[5] = molecular target: adenine nucleotide translocase (ANT); conditions: read-out: ANT-ADP dissociation constant, KdADP^3−; free ion ADP^3−; cited from earlier work
[6] = tested on: Oxidative Phosphorylation; conditions: cited from earlier work
[7] = mouse skeletal muscle mitochondria
[8] = mouse heart mitochondria, no AP5A, mean
[9] = mouse kidney mitochondria, no AP5A, mean
[10] = mouse skeletal muscle mitochondria, no AP5A, mean
[11] = mouse heart mitochondria, glutamate + succinate, 20 μM AP5A, mean
[12] = mouse kidney mitochondria, glutamate + succinate, 20 μM AP5A, mean
[13] = mouse liver mitochondria, glutamate + succinate, 20 μM AP5A, mean
[14] = mouse skeletal muscle mitochondria, glutamate + succinate, 20 μM AP5A, mean

Structure (SMILES): C=C1[C@@H]2CC[C@H]3[C@]4(C)C[C@H](O[C@@H]5O[C@H](CO)[C@@H](OS(=O)(=O)O)[C@H](OS(=O)(=O)O)[C@H]5OC(=O)CC(C)C)CC(C(=O)O)(C(=O)O)[C@H]4CC[C@]3(C2)[C@H]1O [CAT, Carboxyatractyloside]
Kd [1]: 0.048 ± 0.002 nM

AK activity in the presence of AP5A (Adenylate Kinase; AP5A present at 20 μM, Figure S-8a, S-8b): not detectable
Structure (SMILES): Nc1ncnc2c1ncn2[C@@H]1O[C@H](COP(=O)(O)OP(=O)(O)OP(=O)(O)OP(=O)(O)OP(=O)(O)OC[C@H]2O[C@@H](n3cnc4c(N)ncnc43)[C@H](O)[C@@H]2O)[C@@H](O)[C@H]1O [AP5A, diadenosine pentaphosphate, reference compound]

Structure (SMILES): Nc1ncnc2c1ncn2[C@@H]1O[C@H](COP(=O)(O)OP(=O)(O)O)[C@@H](O)[C@H]1O [ADP]
K0.5ADP, Creatine Kinase, Heart (Creatine Kinase; mouse heart mitochondria, 25°C, pH 7.0): 24.4 µM
Vmax, Creatine Kinase, Heart (Creatine Kinase; mouse heart mitochondria): 273.9 nmol ATP min^−1 mg^−1
nH (Hill exponent), Creatine Kinase, Heart (Creatine Kinase; mouse heart mitochondria): 1.00
K0.5ADP, Creatine Kinase, Kidney (Creatine Kinase; mouse kidney mitochondria, 25°C, pH 7.0): 37.8 µM
Vmax, Creatine Kinase, Kidney (Creatine Kinase; mouse kidney mitochondria): 28.7 nmol ATP min^−1 mg^−1
nH (Hill exponent), Creatine Kinase, Kidney (Creatine Kinase; mouse kidney mitochondria): 1.00
K0.5ADP, Creatine Kinase, Muscle (Creatine Kinase; mouse skeletal muscle mitochondria, 25°C, pH 7.0): 36.3 µM
Vmax, Creatine Kinase, Muscle (Creatine Kinase; [7]): 944.2 nmol ATP min^−1 mg^−1
nH (Hill exponent), Creatine Kinase, Muscle (Creatine Kinase; [7]): 1.07
K0.5ADP^3−, Polarography ([2]; free ion ADP^3−): 4.4 ± 0.4 µM and 4.4 µM
K0.5ADP (ΣADP), Polarography ([2]; glutamate + succinate): 13.1 ± 1.3 µM and 13.1 µM
Vmax [3]: 251.9 nmol/min/mg
nH [3]: 1.16
K0.5ADP ([3]; ΣADP): 11.1 ± 0.8 µM and 11.1 µM
K0.5ADP, Adenylate Kinase, Heart (Adenylate Kinase; mouse heart mitochondria, no AP5A, 25°C, pH 7.0, mean): 54.9 µM
Vmax, Adenylate Kinase, Heart (Adenylate Kinase; [8]): 30.2 nmol ATP min^−1 mg^−1
nH (Hill exponent), Adenylate Kinase, Heart (Adenylate Kinase; [8]): 1.85
K0.5ADP, Adenylate Kinase, Kidney (Adenylate Kinase; mouse kidney mitochondria, no AP5A, 25°C, pH 7.0, mean): 64.3 µM
Vmax, Adenylate Kinase, Kidney (Adenylate Kinase; [9]): 102.3 nmol ATP min^−1 mg^−1
nH (Hill exponent), Adenylate Kinase, Kidney (Adenylate Kinase; [9]): 1.74
K0.5ADP, Adenylate Kinase, Liver (Adenylate Kinase; mouse liver mitochondria, no AP5A, 25°C, pH 7.0, mean): 84.0 µM
nH (Hill exponent), Adenylate Kinase, Liver (Adenylate Kinase; mouse liver mitochondria, no AP5A, mean): 1.53
K0.5ADP, Adenylate Kinase, Muscle (Adenylate Kinase; mouse skeletal muscle mitochondria, no AP5A, 25°C, pH 7.0, mean): 78.0 µM
Vmax, Adenylate Kinase, Muscle (Adenylate Kinase; [10]): 25.7 nmol ATP min^−1 mg^−1
nH (Hill exponent), Adenylate Kinase, Muscle (Adenylate Kinase; [10]): 1.68
K0.5ADP^3− for OxPhos, heart ([4]; mouse heart mitochondria, free ion ADP^3− calculated from ΣADP): 1.9 μM and ~ 1.9 μM
Vmax, Oxidative Phosphorylation, Heart [4, 11]: 242.4 nmol ATP min^−1 mg^−1
nH (Hill exponent), Oxidative Phosphorylation, Heart [4, 11]: 1.35
K0.5ADP^3− for OxPhos, kidney ([4]; mouse kidney mitochondria, free ion ADP^3− calculated from ΣADP): 1.9 μM and ~ 1.9 μM
Vmax, Oxidative Phosphorylation, Kidney [4, 12]: 109.9 nmol ATP min^−1 mg^−1
nH (Hill exponent), Oxidative Phosphorylation, Kidney [4, 12]: 1.45
K0.5ADP, Oxidative Phosphorylation, Liver ([4]; mouse liver mitochondria, glutamate + succinate 10 mM + 10 mM, 20 μM AP5A, 25°C, pH 7.0, ΣADP, mean): 22.3 µM
Vmax, Oxidative Phosphorylation, Liver [4, 13]: 59.9 nmol ATP min^−1 mg^−1
nH (Hill exponent), Oxidative Phosphorylation, Liver [4, 13]: 1.33
K0.5ADP^3−, Luciferase ([4]; mouse skeletal muscle mitochondria, same five preparations, 25°C, free ion ADP^3−): 1.9 ± 0.1 μM and 1.9 ^* μM
K0.5ADP (ΣADP), Luciferase ([4]; mouse skeletal muscle mitochondria, same five preparations, 25°C, glutamate + succinate): 11.9 ± 0.6 µM and 11.9 µM
K0.5ADP^3− for OxPhos, skeletal muscle ([4]; mouse skeletal muscle mitochondria, free ion ADP^3− calculated from ΣADP): 1.9 μM and ~ 1.9 μM
K0.5ADP, Oxidative Phosphorylation, Muscle ([4]; mouse skeletal muscle mitochondria, glutamate + succinate, 20 μM AP5A, 25°C, pH 7.0, ΣADP, mean): 11.9 µM
Vmax, Oxidative Phosphorylation, Muscle [4, 14]: 553.5 nmol ATP min^−1 mg^−1
nH (Hill exponent), Oxidative Phosphorylation, Muscle [4, 14]: 1.19
Kd [5]: ~4000 nM
Hill exponent, nH, in vivo ([6]; in vivo OxPhos vs [ADP], sigmoidal relationship): ~2.0
OxPhos K0.5ADP in vivo ([6]; intact contracting mammalian skeletal muscle, 31P-MRS): 20 to 40 µM

From paper PMC8725320 (Biochimica et biophysica acta. Bioenergetics, 2021)
